Compound activity (PubChem BioAssay)
An excerpt weighted towards active compounds, which were near 12% of everything screened.
bCat nuc transl – beta-catenin nuclear translocation modulation; nuclear translocation activity, % at 5 µM; 190,000 compounds, 0.3% hits; HeLa beta-catenin nuclear translocation, immunofluorescence imaging;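 active = nuclear translocation activity above 50% at 5 µM, with a well cell count of 50 or more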;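 also: per-cell ratio of nuclear to cytoplasmic median beta-catenin stain intensity; plate controls were DMSO negative control for no effect and GSK-3 inhibitor IX positive control for full effect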
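Test system: human HeLa cells, native beta-catenin. Compound dosing: 5 µM primary single dose, 0.1% DMSO, 0.02–20 µM confirmation series. Incubation: compound exposure 24 h at 37°C. Detection: beta-catenin immunostaining with DAPI counterstain, 20x imaging, 6 fields/well. Read-out basis: Nuclear/cytoplasmic beta-catenin signal ratio, % activation.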
MT stabilize HCS – stabilizes microtubules in HeLa cells. 200,000 compounds, 0.83% hits. % tubulin-high responders, % at 10 µM. HeLa tubulin immunostaining HCS, 24 h; share of cells brighter than vehicle mean+2SD;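 active = plate Z-score above 3 for both tubulin-high and condensed-nucleus cell shares, with cell loss under 80%, at 10 µM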;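 also: anti alpha tubulin signal scored within the nucleus-defined area of each cell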
Autophagy HCS – modulators of autophagy | MEF GFP-LC3 puncta imaging; test concentration mostly 10 µM | calls only at 10 µM (by protocol) | 190,000 compounds, 0.98% hits | AID 463193;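 active = percentage of spot-positive cells more than 3 SD above its plate mean, without a fluorescence outlier flag or 80% toxicity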;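 also: spot-positive cell cutoff set from DMSO-treated cells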
Dynein cargo inh – blocks dynein driven cargo transport along microtubules; 220,000 compounds, 0.47% hits; 3617.4 mouse cells, GR-EGFP nuclear translocation imaging; test concentration mostly 20 µM; stimulated with dexamethasone, 1 µM; active compounds read low; z-score, hits read low;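 active = plate z-score of nuclear minus cytoplasmic receptor signal below a set negative limit, without overly bright fluorescence or cell loss, cut at about -3.5 in these data, passing the limit was not always enough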;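 also: z-score of nuclear minus cytoplasmic ring GR-EGFP intensity difference per well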
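Buffer or medium: tetracycline-free induction medium containing charcoal-stripped FBS / Reagent: dexamethasone agonist, 1.0 µM final, for 30 min / Technique: automated 10x imaging of fixed Hoechst-stained cells / Times: induction 48 h, compound 1 h, agonist 30 min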
Lmaj promast – reduces viability of Leishmania major promastigotes | resazurin fluorescence viability | 200,000 compounds, 9% hits | inhibition, % at 10 µM; in the data active = inhibition above about 50%;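 also: promastigotes grown with compound for 44 hours at 28 °C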
CHOP inh – CHOP inhibition in unfolded protein response; CHO-K1 CHOP-promoter luciferase, tunicamycin-induced, 15-18 h; inhibition, % at 10 µM; AID 2732; 220,000 compounds, 3.8% hits;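 active = compounds that reduced the stress-induced luciferase reporter signal by more than about 70% of percent inhibition, limit read from the data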;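 also: 0% = tunicamycin plus vehicle and 100% = wells without tunicamycin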
Active calls of the source: *; i = inactive; · = not tested or not shown; + = active, no number; ! = a repeat was not active.

SMILES	bCat nuc transl	MT stabilize HCS	Autophagy HCS	Dynein cargo inh	Lmaj promast	CHOP inh
O=C(COc1ccc(Br)cc1Br)NC(=O)NC1CCCC1	-1	7	i	2	1	87*
c1nc(Nc2ccc(N3CCOCC3)cc2)c2ccsc2n1	-2	·	·	0.31	·	2
CCCCOc1ccc(NC2=NC3(CCCC3)N=C(N)N2)cc1	0	16	i	-0.83	10	52
Cc1ccccc1OCc1nnc(SCC(=O)Nc2ccc3nc(SCC(=O)NC(C)(C)C)sc3c2)n1C	-1	2	i	-0.34	3	73*
Cc1ccc(NC(=O)CN(C)C(=O)CSc2nc3ccccc3c(=O)n2Cc2ccco2)cc1	0	3	i	-0.85	87*	36
O=C(Nc1ccccc1)NC1(C(=O)NCc2ccc3c(c2)OCO3)CCCCC1	-1	2	i	-0.022	58*	28
CC(C)Cn1c(=O)c(C(=O)N/N=C/c2cccc(F)c2)c(O)c2ccccc21	-1	4	i	0.76	70*	82*
O=C(CSc1n[nH]c(=O)[nH]c1=O)N/N=C/c1ccccc1O	-3	1	i	0.074	100*	9
CCS(=O)(=O)N1Cc2ccccc2CC1C(=O)Nc1ncc(C)s1 (centres undefined)	0	4	+	0.79	-1	0
CCN(CC)CCCN1C(=O)C(=O)/C(=C(/O)c2cnn(-c3ccccc3)c2C)C1c1ccncc1 (centres undefined)	·	2	i	-0.93	-2	·
NC(=O)[C@@H]1CCCN1Cc1nc(-c2cccs2)no1	-1	4	i	-0.89	-4	-5
COc1ccccc1N(C(=O)CCl)c1cn(C(C)=O)c2ccccc12	1	·	·	-3.4	·	-62
Cc1ccccc1OCC(O)Cn1c(=N)n(CCN2CCOCC2)c2ccccc21 (centres undefined)	-4	5	i	2.1	51*!	25
COc1ccccc1C(=O)NNC(=S)NC(=O)c1ccco1	-1	4	i	-0.066	7	38
Cc1ccc(-c2nnc(NC3CCCCC3)c3ccccc23)cc1S(=O)(=O)N1CCN(C)CC1	·	2	i	-0.52	96*	18
CN(c1cccc(NC(=O)Cc2ccccc2)c1)S(C)(=O)=O	0	3	i	0.014	-1	36
CC1(C)Cc2nc3oc4c(=O)n(CC(=O)Nc5ccc(Cl)cc5)cnc4c3cc2CO1	0	·	·	-0.52	·	95*
CCC(=O)N1CCN(c2ccc(NC(=O)c3ccc(-c4ccccc4)cc3)cc2)CC1	-2	2	i	1.5	-2	28
COC(=O)c1c(NC(=O)c2ccccc2)sc2c1CC(C)(C)OC2	·	1	i	-0.13	-4	48
COc1ccc(/C=N/NC(=O)c2cccc([N+](=O)[O-])c2)cc1OS(=O)(=O)c1ccccc1	-2	2	i	0.89	28	24
CCC(=O)N1CCc2cc(OC)c(OC)cc2C1COc1ccccc1OC (centres undefined)	-1	3	i	-1.2	1	-22
O=C(N=Nc1c(O)[nH]c2ccc(Br)cc12)c1ccccc1-n1cccc1	154*	10	i	1.1	24	53
CCOc1ccc2c(c1)C(C)=CC(C)(C)N2S(=O)(=O)c1ccc(C)cc1	44	6	i	1.3	95*	-16
O=C(Nc1ccc(NC(=O)c2cccs2)c(Cl)c1)c1ccco1	0	5	i	-0.47	59*	-3
Cc1cc(C)c2c(n1)sc1c(=O)n(Cc3ccccc3Cl)nnc12	·	1	i	1.2	3	3
SMILES	bCat nuc transl	MT stabilize HCS	Autophagy HCS	Dynein cargo inh	Lmaj promast	CHOP inh
CCO[C@H]1OC(C(=O)N2CCCCCCC2)=C[C@@H](C)[C@@H]1CCCO	-1	4	i	3.1	5	5
CCNC(=S)Nc1cc(OCC)c(NC(=O)c2ccco2)cc1OCC	1	3	i	0.22	51*	15
COC(=O)c1cc(NC(=O)CC2SC(=Nc3ccccc3)N(CCc3c[nH]c4ccccc34)C2=O)cc(C(=O)OC)c1 (centres undefined)	3	3	i	-0.74	99*	52
OC1CCCN(Cc2cccc3ccccc23)C1 (centres undefined)	·	5	i	0.69	-5	27
Cn1c(CN2CCN(CCO)CC2)c(C#N)c2ccccc21	0	·	·	0.26	·	11
COC(=O)C1(Cc2ccc(O)c(CC3OC3(C)C)c2)OC(=O)C(O)=C1c1ccc(O)cc1 (centres undefined)	1	·	·	-0.41	·	11
CCOC(=O)C1(CCCc2ccccc2)CCN(CCCn2cccn2)CC1	-1	4	i	-1.5	76*	21
COc1ccc(C(CC(=O)c2ccc(C)cc2)C(C#N)C#N)cc1OC (centres undefined)	9	7	i	-1.6	90*	-23
O=C(c1cccnc1)N(Cc1ccccc1)c1ccccc1	0	3	i	0.53	2	-14
c1ccc2c(c1)[nH]c1c(NCC3CCCO3)ncnc12 (centres undefined)	0	5	i	0.99	86*	20
Cn1nnnc1-c1cc(Br)ccc1NC(=O)c1ccccc1	1	4	i	-0.66	-4	76*
O=C(Nc1ccccc1F)NC1CCN(Cc2nnnn2Cc2ccc(F)cc2)CC1	-5	5	i	-0.39	4	-14
COc1ccc(-c2[nH]c(-c3ccc(SC)cc3)nc2SCC(=O)Nc2nccs2)cc1	-3	6	i	3.7	96*	77*
COc1ccc(C(=O)Nc2ccc(SC(F)F)cc2)cc1	4	2	i	-0.069	46	8
C(=C\c1ccccc1)/CSc1nnc(-c2ccncc2)n1Cc1ccco1	-6	4	i	1.1	8	28
CC(C)NC(=S)N/N=C1\CCCCC1C1CCCCC1 (centres undefined)	-4	2	i	-0.021	100*	32
Cc1ccc(OCC(=O)NNc2c3ccccc3nc3ccccc23)cc1	1	1	i	-0.81	97*	30
O=C(NCCNC(=O)c1cc(OCC(F)(F)F)ccc1OCC(F)(F)F)Nc1ccc(OC(F)(F)F)cc1	2	3	i	1.3	-1	90*
CC(=O)NS(=O)(=O)c1ccc(NC(=O)/C=C/c2cn(-c3ccccc3)nc2-c2ccccc2)cc1	-1	4	i	-0.6	-5	4
Cc1ccc(/C=N/NC(=O)c2ccc3c(c2)OCCO3)s1	66*	·	·	1.2	·	-11
c1ccc(C(c2ccccc2)c2noc(CN3CCN(CC4CC4)CC3)n2)cc1	2	3	i	-0.36	55*	16
Nc1nc(-c2ccccc2)c(C(=O)Nc2ccccc2)s1	-4	3	i	-0.42	-4	-5
CCOC(=O)c1c(NC(=O)CSc2nc3cccnc3n2C)sc(C(C)=O)c1C	2	2	i	-0.26	-4	55
